Only some compounds are listed: those with a hit (about 3% of all), similar ones and a draw of the others.
FID counter: fluorescent intercalator displacement, NS3 helicase counter-screen. DNA fluorescent intercalator displacement, fluorescence. inhibition, % at 7.9 µM. 290,000 compounds, 0.17% hits. AID 1845; in the data active = inhibition above about 37%;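 also: 0% = vehicle and 100% = reference compound; higher means more ethidium bromide displaced from hairpin DNA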
SR-BI DiI inh: mouse SR-BI HDL lipid transfer inhibition. Q61009. ldlA[mSR-BI] CHO cells, DiI-HDL uptake fluorescence, 3 h. inhibition, % at 12.5 µM. 320,000 compounds, 0.96% hits. AID 488896;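 active = mean replicate inhibition of at least 70% and a set share of replicates each scoring 70 or more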;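 also: 0% = median of neutral control wells and 100% = median of positive control wells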
ANO1 activ: activates or potentiates the mouse TMEM16A chloride channel | B-score at 10 µM | HEK293 TMEM16A/YFP-H148Q/I152L, iodide quench fluorescence; active compounds read low | 340,000 compounds, 0.3% hits;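 active = fluorescence-ratio B-score plate-corrected deviation score at least 3 library SD below zero, with starting fluorescence score within 5 deviations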;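 also: channel opened by trigger with iodide after compound preincubation; score built on the fluorescence ratio of max minus min over baseline; more negative score means more quench and so TMEM16A activation or potentiation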
Kir21 block: Kir2.1 (mouse) channel inhibition. P35561. HEK293-Kir2.1, FluxOR thallium flux fluorescence; active compounds read low. B-score at 10 µM. 310,000 compounds, 0.85% hits. AID 1672;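 active = fluorescence ratio B-score at or below minus 3 SD of library scores, with starting-brightness B-score within 2 SD, cut at about -4.2 in these data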;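 also: channel flux triggered by added potassium and thallium sulfate stimulus; B-score of peak minus minimum fluorescence over baseline after thallium stimulus; more negative B-score means stronger Kir2.1 block with less thallium influx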
SR-BI uptake up: SR-BI HDL lipid transfer activation | CHO ldlA[mSR-BI] cells, DiI-HDL uptake fluorescence, 3 h; 100 = double the neutral-control signal | activation, % at 12.5 µM | 320,000 compounds, 0.096% hits | AID 504775;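 active = mean replicate activation of at least 60% and every replicate at or above 60%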;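 also: 0% = median plate neutral-control signal and 100% = twice that signal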
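Assay system: LDL receptor-deficient CHO ldlA cells overexpressing murine SR-BI / Medium: BSA-supplemented, HEPES-buffered Ham's F12, pH 7.4 / Probe or stimulus: DiI-labelled HDL at 10 µg/mL final / Timing: compound with DiI-HDL co-incubation, 3 h at 37 °C / Technique: bottom-read cell fluorescence after medium removal, ex 550/em 595 nm / Measure: HDL uptake via cellular fluorescence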
ANO1 block: inhibitors of mouse TMEM16A calcium-activated chloride channel; Q8BHY3; HEK293 TMEM16A/YFP iodide influx fluorescence, ionomycin; normalized B-score (activity score, 25-100; higher = stronger inhibition) at 10 µM; 310,000 compounds, 1.2% hits; AID 588511;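 active = ratio plate-corrected score three or more library SD toward inhibition, starting fluorescence score within five deviations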;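 also: score derived from kinetic fluorescence span divided by baseline fluorescence per well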
TMEM16A reconf: reconfirmed blocker of mouse TMEM16A calcium-activated chloride channel; shares compounds with ANO1 block; HEK293 TMEM16A/YFP-H148Q, iodide quench fluorescence; ionomycin added to raise cell calcium; inhibition, % at 10 µM; 2,300 compounds, 39% hits; AID 652189;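 active = mean duplicate percent inhibition, scaled so buffer wells are 0 and the reference blocker 100, over three buffer SD above buffer mean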
TMEM16A Ca cntr: calcium mobilization counter-screen hit for TMEM16A inhibitor series; calcium response (% of ionomycin), % at 10 µM; 2,300 compounds, 2% hits; AID 652231; TMEM16A/YFP HEK293, Fluo4 calcium mobilization; shares compounds with ANO1 block;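 active = duplicate-averaged calcium signal over 20% of the ionomycin maximum, relative to buffer baseline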;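 also: each well's signal is peak minus trough fluorescence divided by its pre-addition baseline; 0% = buffer wells and 100% = ionomycin wells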
YFP-HEK293 quench: counter-screen for TMEM16A inhibitors: effect in parental YFP-HEK293 cells; shares compounds with ANO1 block; iodide YFP quench, ionomycin; YFP ratio F(max-min)/F0 at 10 µM; 2,300 tested, under 10 active; AID 652233;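 active = yellow fluorescent protein signal ratio exceeding the buffer control mean by over 5 SD of those controls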;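 also: ratio is mean of duplicate wells from kinetic YFP trace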
ClC-1 rat inh: rat ClC-1 inhibition, TMEM16A specificity screen; shares compounds with ANO1 block; CHO ClC-1-YFP, iodide influx fluorescence quench; iodide control reads 0, buffer control 100; ratio percent, % at 10 µM; 2,300 tested, under 10 active;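 active = duplicate-mean ratio percent above the mean of iodide-only control wells, which defines zero, plus 5 of their SD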;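 also: higher percent means stronger block of ClC-1 iodide influx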
The depositor's hits bear a star; i = inactive; ? = inconclusive; · = not tested or not shown.

SMILES | FID counter | SR-BI DiI inh | ANO1 activ | Kir21 block | SR-BI uptake up | ANO1 block | TMEM16A reconf | TMEM16A Ca cntr | YFP-HEK293 quench | ClC-1 rat inh
O=C(O)CCS(=O)(=O)c1nc(-c2cccs2)cc(C(F)(F)F)n1 | 3.6 | -6.2 | i | -1.2 | 6.2 | i | · | · | · | ·
COc1ccc(CC2(CO)CCN(CC3=Cc4cc(Cl)ccc4OC3)CC2)cc1 | 14.4 | 39.9 | i | 1 | -39.9 | 25* | 16.5%* | i | -1.03 | -22.5
S=C(NCCc1ccccc1)Nc1ccc(N2CCCCC2)cc1 | -20.2 | -8.2 | · | -1.08 | 8.2 | i | i | i | -1.05 | -6.5
CSc1ccc(C2NC(=O)c3c(sc4c3CCN(C)C4)N2)cc1 (stereo unspecified) | -0.9 | 12.7 | i | -0.71 | -12.7 | i | i | i | -0.533 | -6.0
CO/N=C/C(C#N)c1ncc(C(F)(F)F)cc1Cl (stereo unspecified) | -2.7 | -8.1 | i | 0.14 | 8.1 | 25* | 16.5%* | i | -0.838 | -7.5
CCN(Cc1ccccc1)S(=O)(=O)c1ccc(C(=O)N(CCCN(C)C)c2nc3c(F)cccc3s2)cc1 | 15.3 | -8.0 | i | 1.63 | 8.0 | i | · | · | · | ·
CC(C)(C)N(Cc1ccccc1)C(=O)COc1cccnc1[N+](=O)[O-] | -12.5 | -28.5 | i | 0 | 28.5 | i | · | · | · | ·
OC(COc1ccc2ccccc2c1Br)Cn1ccnc1 (stereo unspecified) | 1.2 | -9.5 | i | -1.66 | 9.5 | 25* | i | i | -1.03 | -1.0
Cc1cc(NC(=O)CSc2nc3c(C)cccc3cc2C)no1 | -9.1 | 0.5 | i | 1.35 | -0.5 | i | · | · | · | ·
NC(=O)CSc1nc2c(sc(=S)n2-c2ccccc2)c(=O)[nH]1 | -7.3 | -11.3 | i | 1.36 | 11.3 | i | · | · | · | ·
CN1/C(=C\C(=O)Nc2ccc(Cl)cc2)C(C)(C)c2ccccc21 | 8.7 | -20.0 | i | 0 | 20.0 | 25* | i | i | -1.29 | -10.0
CCc1ccc(CNn2cnnc2SCC(=O)NC(C)(C)C)cc1 | -23.6 | -35.6 | i | 0 | 35.6 | 100* | i | i | -1.13 | -10.0
N/C(=N\OC(=O)c1csnn1)c1ccc(C(F)(F)F)cc1 | 0.8 | -11.5 | i | -8.74 | 11.5 | i | · | · | · | ·
Fc1nc(F)c(F)c(NCCCNc2c(F)c(F)nc(F)c2F)c1F | 5.9 | 12.7 | i | 0.61 | -12.7 | 100* | 51.5%* | i | -0.998 | -27.5
Cc1cccc(N2CCN(C(=O)Cc3ccc(Br)cc3)CC2)c1C | -25.8 | 42.1 | i | -0.57 | -42.1 | 100* | i | i | -0.997 | -12.0
NS(=O)(=O)c1cc2c(cc1Cl)NC(Cc1ccccc1)NS2(=O)=O (stereo unspecified) | 0.4 | -20.0 | i | -3.28 | 20.0 | i | i | i | -0.915 | -10.5
Cc1ccc(S(=O)(=O)Nc2c(C(=O)O)[nH]c3ccccc23)c(C)c1 | -34.6 | -0.3 | i | 0.69 | 0.3 | i | · | · | · | ·
O=C(N[C@@H](Cc1ccccc1)C(=O)NC1CC1)c1ccc(Cl)cc1 | -8.1 | · | i | 1.13 | · | i | · | · | · | ·
COc1cc(OC)c(C(=O)Nc2ncn[nH]2)cc1OC | -1.0 | -5.3 | i | -1.58 | 5.3 | 100* | i | i | -1.26 | -3.0
Cc1nn(CC(=O)Nc2cccc(C(F)(F)F)c2)c(=O)c2cccn12 | -7.5 | -8.5 | i | 0.77 | 8.5 | i | · | · | · | ·
Oc1c(C=Nc2cccnc2)sc2ccccc12 | 4.8 | 1.0 | i | -1.34 | -1.0 | i | i | i | -0.999 | -5.0
CCOC(=O)c1ccc(NC(=S)N2CCSC2c2ccc(Br)cc2)cc1 (stereo unspecified) | -4.9 | 40.2 | -6.5* | 0.97 | -40.2 | 25* | 81.5%* | i | -1.07 | -2.0
COc1ccc(CC2(CO)CCN(Cc3cnn(-c4ccccc4)c3)CC2)cc1 | 19.7 | 17.4 | i | -0.76 | -17.4 | i | · | · | · | ·
CCC(=NC(C)c1ccccc1)c1c(O)n(C)c(=O)n(C)c1=O (stereo unspecified) | -13.5 | -61.6 | i | -1.74 | ? | 100* | 22.0%* | i | -0.926 | -23.5
O=c1c2c(n3cnnc3n1-c1ccccc1)-c1ccccc1CC21CCCCC1 | -29.9 | 15.3 | i | -0.55 | · | i | · | · | · | ·
SMILES | FID counter | SR-BI DiI inh | ANO1 activ | Kir21 block | SR-BI uptake up | ANO1 block | TMEM16A reconf | TMEM16A Ca cntr | YFP-HEK293 quench | ClC-1 rat inh
COC(=O)c1scc(C#N)c1N/N=C(\C#N)S(=O)(=O)c1ccc(Cl)cc1 | -22.7 | 1.1 | i | 0.74 | -1.1 | 25* | i | i | -1.03 | -24.5
O=[N+]([O-])c1ccccc1S(=O)(=O)N1CCN(C2CCN(Cc3ccccc3)CC2)CC1 | 12.3 | -26.8 | i | 0.07 | 26.8 | i | · | · | · | ·
COc1ccc(-c2cn(CCN)c(-c3ccncc3)n2)cc1 | · | -22.5 | i | · | 22.5 | i | · | · | · | ·
CCOC(=O)c1c(NC(=O)CSc2nnc(-c3ccco3)o2)sc(C)c1C | -9.3 | 2.2 | i | 0.03 | -2.2 | i | · | · | · | ·
CN1c2ccccc2C(C)(C)C12C=Nc1c(ccc3ccccc13)O2 (stereo unspecified) | -1.2 | -6.6 | i | -1.96 | 6.6 | i | · | · | · | ·
Cc1ccccc1C(=O)N1CCC(C(=O)Nc2nccs2)CC1 | -7.6 | -6.7 | i | 2 | 6.7 | i | · | · | · | ·
O=C(c1ccco1)N1CCN(CC(O)COc2ccc3oc4ccccc4c3c2)CC1 (stereo unspecified) | -19.1 | 25.0 | i | 2.35 | -25.0 | 25* | 21.0%* | i | -1.08 | 0.5
COc1ccc(Oc2ccc(N/C=C/C(=O)C(C)(C)C)cc2)cc1 | -1.2 | 0.6 | i | -0.11 | -0.6 | i | · | · | · | ·
Cn1cccc1C1C=C(c2ccc(C(C)(C)C)cc2)Nc2ncnn21 (stereo unspecified) | · | 15.6 | i | 1.94 | -15.6 | 100* | 49.5%* | i | -0.852 | -8.5
CC(C)c1ccc(NC(=O)COC(=O)[C@@H]2CCCN2C(=O)c2cccs2)cc1 | · | 3.8 | i | · | -3.8 | · | · | · | · | ·
CC(C)c1ccc2c(c1)C1(NN=C(c3ccccc3)S1)C(=O)N2 (stereo unspecified) | -5.4 | 106.2* | i | 0.95 | -106.1 | 25* | 29.0%* | i | -0.863 | -8.0
CCCCn1c(SCC(=O)OCC)nc2c(sc(=S)n2-c2ccccc2OC)c1=O | -30.2 | 21.4 | i | -0.73 | -21.4 | i | · | · | · | ·

Compound activity: PubChem BioAssay, several laboratories
